Tests used:
[1] = biological target: T1, Cytochrome P450 11B2, mitochondrial (Homo sapiens, UniProt P19099); assay: Inhibition of human CYP11B2 expressed in V79 cells assessed as aldosterone level after 3 hrs by HTRF assay in presence of 125 nM 11-deoxycorticosterone; format: cell-based
T1 sequence (P19099 whole entry): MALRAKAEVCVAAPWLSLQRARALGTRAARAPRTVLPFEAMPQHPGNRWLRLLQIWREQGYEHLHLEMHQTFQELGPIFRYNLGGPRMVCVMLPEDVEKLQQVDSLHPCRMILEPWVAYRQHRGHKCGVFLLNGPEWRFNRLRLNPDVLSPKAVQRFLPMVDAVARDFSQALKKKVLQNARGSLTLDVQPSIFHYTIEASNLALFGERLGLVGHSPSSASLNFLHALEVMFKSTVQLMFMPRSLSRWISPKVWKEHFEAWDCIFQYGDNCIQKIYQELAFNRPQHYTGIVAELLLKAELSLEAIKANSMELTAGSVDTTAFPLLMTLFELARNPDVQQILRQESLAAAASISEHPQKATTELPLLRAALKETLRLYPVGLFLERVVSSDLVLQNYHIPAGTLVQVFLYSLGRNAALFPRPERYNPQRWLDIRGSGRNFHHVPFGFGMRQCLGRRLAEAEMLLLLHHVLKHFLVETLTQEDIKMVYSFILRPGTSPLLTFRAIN

[2] = biological target: T2, Cytochrome P450 11B1, mitochondrial (Homo sapiens, UniProt P15538); assay: (§1) Inhibition of human CYP11B1 expressed in V79 cells assessed as cortisol level after 3 hrs by HTRF assay in presence of 250 nM 11-deoxycortisol; format: cell-based
T2 sequence (P15538 whole entry): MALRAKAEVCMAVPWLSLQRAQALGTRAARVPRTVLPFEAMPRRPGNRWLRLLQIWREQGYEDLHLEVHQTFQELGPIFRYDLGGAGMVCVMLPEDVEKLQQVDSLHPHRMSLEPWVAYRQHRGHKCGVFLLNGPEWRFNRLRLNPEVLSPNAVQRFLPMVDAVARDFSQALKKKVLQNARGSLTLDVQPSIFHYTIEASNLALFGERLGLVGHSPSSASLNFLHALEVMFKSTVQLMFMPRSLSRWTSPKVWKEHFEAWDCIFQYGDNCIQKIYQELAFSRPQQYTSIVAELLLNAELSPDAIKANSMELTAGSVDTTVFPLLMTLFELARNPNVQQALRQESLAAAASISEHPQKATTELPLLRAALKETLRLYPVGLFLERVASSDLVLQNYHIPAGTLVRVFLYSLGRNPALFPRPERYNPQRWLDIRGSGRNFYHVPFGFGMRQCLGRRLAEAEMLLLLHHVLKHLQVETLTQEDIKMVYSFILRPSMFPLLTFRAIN

Homo sapiens = organism: Homo sapiens; assay: Selectivity index, ratio IC50 for human CYP11B1 to IC50 for human CYP11B2
In short: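 Ratio of human CYP11B1 IC50 to human CYP11B2 IC50; each IC50 calculated from n ≥ 2 determinations.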

[3] = Lipophilicity, log D of the compound by HPLC; format: physicochemical
In short: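 Lipophilicity determined experimentally by HPLC.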

[4] = Half life in Sprague-Dawley rat at 2 mg/kg, po administered through gavage by LC/MS/MS method; format: ADME, organism-based; settings: in vivo
[5] = Oral bioavailability in Sprague-Dawley rat at 2 mg/kg administered through gavage; format: ADME, organism-based; settings: in vivo
[6] = Intrinsic clearance in Sprague-Dawley rat liver microsomes by LC/MS method; format: ADME; settings: read-out: CLH
Rattus norvegicus = assay: Dose normalized AUC in Sprague-Dawley rat at 2 mg/kg, po administered through gavage; format: ADME, organism-based; settings: in vivo
[7] = Plasma clearance in Sprague-Dawley rat at 2 mg/kg, po administered through gavage by LC/MS/MS method; format: ADME, organism-based
CYP11B1 = biological target: T3, CYP11B1 (Homo sapiens, UniProt P15538); assay: as §1; format: cell-based; settings: human, V79 cells expressing human CYP11B1, probe 11-deoxycortisol (250 nM)
T3 sequence (P15538 whole entry): T2 sequence (P15538 whole entry)

Cytochrome P450 3A4 = Cytochrome P450 3A4 (Homo sapiens, UniProt P08684); assay: Inhibition of human CYP3A4; format: ADME
Aromatase = biological target: T4, Aromatase (Homo sapiens, UniProt P11511); assay: Inhibition of human CYP19
T4 sequence (P11511 whole entry): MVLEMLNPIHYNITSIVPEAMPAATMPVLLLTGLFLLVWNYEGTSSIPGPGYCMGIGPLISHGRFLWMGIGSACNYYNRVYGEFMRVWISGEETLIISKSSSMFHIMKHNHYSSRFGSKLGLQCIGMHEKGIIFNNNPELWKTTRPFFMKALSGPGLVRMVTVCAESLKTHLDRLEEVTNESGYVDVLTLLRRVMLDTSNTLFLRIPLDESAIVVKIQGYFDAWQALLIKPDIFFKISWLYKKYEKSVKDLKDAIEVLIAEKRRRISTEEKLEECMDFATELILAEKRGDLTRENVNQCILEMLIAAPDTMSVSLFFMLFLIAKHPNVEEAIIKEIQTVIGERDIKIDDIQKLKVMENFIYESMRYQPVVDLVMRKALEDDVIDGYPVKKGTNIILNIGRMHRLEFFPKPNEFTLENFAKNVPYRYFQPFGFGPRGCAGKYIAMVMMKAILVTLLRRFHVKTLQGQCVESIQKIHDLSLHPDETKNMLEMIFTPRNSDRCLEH

[8] = biological target: T5, Steroid 17-alpha-hydroxylase/17,20 lyase (Homo sapiens, UniProt P05093); assay: Inhibition of human CYP17 expressed in COS7 cells assessed as DHEA level after 3 hrs by EIA assay in presence of 360 nM 17-hydroxypregnenolone; format: cell-based, COS-7
T5 sequence (P05093 whole entry): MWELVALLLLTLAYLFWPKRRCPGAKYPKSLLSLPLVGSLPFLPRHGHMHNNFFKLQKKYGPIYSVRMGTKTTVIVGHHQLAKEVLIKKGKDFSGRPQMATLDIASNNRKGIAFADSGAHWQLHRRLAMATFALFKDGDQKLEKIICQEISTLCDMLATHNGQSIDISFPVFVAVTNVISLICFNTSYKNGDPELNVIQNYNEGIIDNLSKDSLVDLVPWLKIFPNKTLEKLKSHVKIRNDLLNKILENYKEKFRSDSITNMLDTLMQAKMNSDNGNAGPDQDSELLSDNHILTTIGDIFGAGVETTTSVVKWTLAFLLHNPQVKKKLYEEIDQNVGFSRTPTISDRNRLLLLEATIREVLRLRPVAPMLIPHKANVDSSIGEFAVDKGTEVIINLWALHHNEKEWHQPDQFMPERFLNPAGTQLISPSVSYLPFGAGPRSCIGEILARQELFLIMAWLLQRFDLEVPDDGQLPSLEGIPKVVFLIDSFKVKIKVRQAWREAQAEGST

[9] = biological target: T6, Cytochrome P450 11B2, mitochondrial (Rattus norvegicus, UniProt P30099); assay: Inhibition of rat CYP11B2 expressed in V79 cells assessed as aldosterone level after 3 hrs by HTRF assay in presence of 500 nM 11-deoxycorticosterone; format: cell-based; settings: v79, 3 h
T6 sequence (P30099 whole entry): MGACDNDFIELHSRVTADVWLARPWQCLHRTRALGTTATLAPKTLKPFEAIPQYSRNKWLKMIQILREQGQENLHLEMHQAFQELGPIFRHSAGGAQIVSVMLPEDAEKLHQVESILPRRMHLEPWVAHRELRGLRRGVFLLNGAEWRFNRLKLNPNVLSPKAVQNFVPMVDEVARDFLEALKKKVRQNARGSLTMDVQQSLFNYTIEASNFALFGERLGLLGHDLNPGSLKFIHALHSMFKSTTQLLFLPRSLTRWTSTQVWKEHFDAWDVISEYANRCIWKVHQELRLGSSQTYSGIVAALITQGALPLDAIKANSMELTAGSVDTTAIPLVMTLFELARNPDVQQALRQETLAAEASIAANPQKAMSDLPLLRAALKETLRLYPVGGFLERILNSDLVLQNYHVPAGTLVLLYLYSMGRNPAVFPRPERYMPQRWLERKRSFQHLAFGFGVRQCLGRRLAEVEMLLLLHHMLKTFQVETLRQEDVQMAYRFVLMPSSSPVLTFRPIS

[10] = Inhibition of rhesus monkey CYP11B2 expressed in V79 cells assessed as aldosterone level after 3 hrs by HTRF assay in presence of 125 nM 11-deoxycorticosterone; format: cell-based; settings: Macaca mulatta, V79, 3 h
[11] = Plasma protein binding in Sprague-Dawley rat; format: ADME, cell-free

Sequence of Cytochrome P450 3A4 (P08684 whole entry): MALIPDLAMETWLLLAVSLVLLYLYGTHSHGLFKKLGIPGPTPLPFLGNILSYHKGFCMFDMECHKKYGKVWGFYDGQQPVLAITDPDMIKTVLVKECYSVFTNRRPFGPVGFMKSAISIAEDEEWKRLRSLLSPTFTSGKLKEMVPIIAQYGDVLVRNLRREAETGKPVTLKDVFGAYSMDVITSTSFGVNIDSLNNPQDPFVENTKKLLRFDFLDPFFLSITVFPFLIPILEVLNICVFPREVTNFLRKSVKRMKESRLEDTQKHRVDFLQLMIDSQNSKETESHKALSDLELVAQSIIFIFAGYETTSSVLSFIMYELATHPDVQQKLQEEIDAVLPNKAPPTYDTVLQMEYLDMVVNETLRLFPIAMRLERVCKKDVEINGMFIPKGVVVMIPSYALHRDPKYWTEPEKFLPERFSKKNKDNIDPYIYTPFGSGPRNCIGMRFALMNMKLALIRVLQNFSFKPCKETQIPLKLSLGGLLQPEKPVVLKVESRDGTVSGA

Row | Structure (SMILES) | IC50 [1] | IC50 [2] | Ratio IC50 (Homo sapiens) | further results
1 | CNC(=O)c1cncc(-c2ccc3c(c2)CCc2nnc(C)n2-3)c1 | > 8330 nM | > 8330 nM |  | 
2 | FC(F)(F)c1nnc2n1-c1ccc(-c3cccnc3)cc1CC2 | 506 nM | > 8330 nM | > 16 | 
3 | C[C@](O)(c1cncc(-c2ccc3c(c2)CCc2nnc(C(F)(F)F)n2-3)c1)C(F)(F)F | 461 nM | 887 nM | 2 | logD [3]: 2.2
4 | c1cncc(-c2ccc3c(c2)CCc2nnc(C4CCCCC4)n2-3)c1 | 2400 nM | > 8330 nM | > 3 | 
5 | Cc1nnc2n1-c1ccc(-c3cncc(S(C)(=O)=O)c3)cc1CC2 | > 8330 nM | > 8330 nM |  | 
6 | Cc1nnc2n1-c1ccc(-c3cncc(C(=O)N(C)C)c3)cc1CC2 | > 8330 nM | > 8330 nM |  | 
7 | Cc1nnc2n1-c1ccc(-c3cncc(C(F)(F)F)c3)cc1CC2 | 486 nM | > 10000 nM |  | 
8 | c1cncc(-c2ccc3c(c2)CCc2nnc(C4CC4)n2-3)c1 | 487 nM | > 10000 nM | > 21 | 
9 | c1cncc(-c2ccc3c(c2)CCc2nncn2-3)c1 | 300 nM | > 10000 nM | > 33 | 
10 | C[C@@](O)(c1cncc(-c2ccc3c(c2)CCc2nnc(C(F)(F)F)n2-3)c1)C(F)(F)F | 476 nM | > 8330 nM | > 18 | logD [3]: 2.2
11 | CC(C)(O)c1cncc(-c2ccc3c(c2)CCc2nnc(C(F)(F)F)n2-3)c1 | 526 nM | 1470 nM | 3 | fraction unbound [11]: 0.997; half-life [4]: 174 min; bioavailability [5]: 83%; CLint scaled [6]: < 20 mL/min/kg; logD [3]: 1.5; AUC/dose (Rattus norvegicus): 3.87 µM·kg·h/mg; CL/F [7]: 10 mL/min/kg
12 | Cc1nnc2n1-c1ccc(-c3cccnc3)cc1CC2 | 423 nM | > 10000 nM | > 24 | half-life [4]: 12 min; bioavailability [5]: 6%; CLint scaled [6]: 55 mL/min/kg; AUC/dose (Rattus norvegicus): 0.1 µM·kg·h/mg; CL/F [7]: 38 mL/min/kg
13 | Cc1nnc2n1-c1ccc(-c3cncc(F)c3)cc1CC2 | 558 nM | > 10000 nM |  | 

These reach a lower IC50 [1]. Values come first.

Row | IC50 [1] | IC50 [2] | Ratio IC50 (Homo sapiens) | Structure (SMILES) | further results
14 | 5 nM |  |  | Cc1nnc2n1-c1ccc(-c3cncc4ccccc34)cc1CC2 | half-life [4]: 24 min; bioavailability [5]: 75%; CLint scaled [6]: 33 mL/min/kg; AUC/dose (Rattus norvegicus): 0.27 µM·kg·h/mg; CL/F [7]: 150 mL/min/kg; IC50 at 3 h (CYP11B1): 407 nM
15 | 40 nM | 1500 nM |  | Cc1nnc2n1-c1ccc(-c3cncc(S(=O)(=O)c4ccccc4)c3)cc1CC2 | 
16 | 109 nM | > 8330 nM |  | Cc1nnc2n1-c1ccc(-c3cncc([C@@](C)(O)C(F)(F)F)c3)cc1CC2 | logD [3]: 1.2
17 | 58 nM | 2200 nM |  | COC(=O)c1cncc(-c2ccc3c(c2)CCc2nnc(C)n2-3)c1 | IC50 (Cytochrome P450 3A4): > 50000 nM; IC50 (Aromatase): > 10000 nM; IC50 [8]: > 10000 nM
18 | 103 nM | 1360 nM | 13 | c1ccc(-c2nnc3n2-c2ccc(-c4cccnc4)cc2CC3)cc1 | IC50 (Cytochrome P450 3A4): 36500 nM; IC50 (Aromatase): 21 nM; IC50 [8]: 84 nM
19 | 19 nM | 219 nM |  | COC(C)(C)c1cncc(-c2ccc3c(c2)CCc2nnc(C)n2-3)c1 | half-life [4]: 18 min; IC50 (Cytochrome P450 3A4): > 50000 nM; inhibition (INH) [9]: Active; bioavailability [5]: 10%; IC50 (Aromatase): 11200 nM; CLint scaled [6]: 107 mL/min/kg; AUC/dose (Rattus norvegicus): 0.03 µM·kg·h/mg; IC50 [8]: > 10000 nM; CL/F [7]: 177 mL/min/kg; IC50 [10]: 3 nM
20 | 283 nM | > 8330 nM | > 29 | Cc1nnc2n1-c1ccc(-c3cncc(C(C)(C)O)c3)cc1CC2 | half-life [4]: 90 min; inhibition (INH) [9]: Active; bioavailability [5]: 19%; CLint scaled [6]: < 20 mL/min/kg; logD [3]: 0.6; AUC/dose (Rattus norvegicus): 0.19 µM·kg·h/mg; CL/F [7]: 50 mL/min/kg; IC50 [10]: 34 nM
21 | 19 nM | 317 nM |  | COC(=O)C(C)(C)c1cncc(-c2ccc3c(c2)CCc2nnc(C)n2-3)c1 | 

Source: ChEMBL document CHEMBL3621164, “Discovery of Triazole CYP11B2 Inhibitors with in Vivo Activity in Rhesus Monkeys” (ACS Med Chem Lett, 2015)
